Records with an inconclusive call do not appear.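 How the source made its calls, unless noted: active means inhibition over a set limit, the all-compound mean plus 3 SD, in both replicate runs; inconclusive means over that limit in just one replicate run; inactive means at or under that limit in both runs.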
Assays:
[1] = S. cerevisiae growth inhibition in permissive medium (OD615), pilot counter-assay for S. cerevisiae lifespan shortening project, permissive growth control (AID 705;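 active means growth inhibition above 25% in both replicates, a cutoff set 3 SD above the mean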); conditions: OD615, 24 h, at 10 µM, active compounds read high
In short: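 System: Engineered DeaD yeast | Buffer or medium: SC raffinose/galactose permissive medium | Doses: 10 µM single dose, 0.25% DMSO | Times: 24 h exposure, 30 °C | Measured by: OD615 turbidity read | Read-out: Yeast growth inhibition indicated by reduced 24 h OD615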

[2] = S. cerevisiae growth inhibition in restrictive medium, OD615, pilot screen, restrictive growth control, yeast lifespan reduction project (AID 706;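 active means growth inhibition above a set limit, 3 SD over mean compound inhibition, in both replicates, cut at about 43% in these data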;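 further: modified DeaD lifespan yeast strain shifted to restrictive glucose medium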); conditions: OD615, 48 h, at 10 µM, active compounds read high
In short: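 Assay system: engineered S. cerevisiae DeaD strain; Buffer or medium: CSMM-D glucose medium; Dosing: 10 µM compound, 0.25% DMSO; Times: cell pre-growth 4 h, compound exposure 48 h, 30 °C; Detection: absorbance (optical density) measured at 615 nm.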

[3] = doxorubicin toxicity protection in MRP-1 cells – H69AR cells, CellTiter-Glo, duplicate, MRP-1 activator project, pilot screen (AID 807;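 active means viability increase at or above a cutoff of the median across tested compounds plus 3 SD, cut at about 8.5% in these data, passing the limit was not always enough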;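 further: compound pretreatment 18-22 h then 72 h combined with doxorubicin; 0% = doxorubicin alone and 100% = vehicle without doxorubicin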); conditions: H69AR viability with doxorubicin, CellTiter-Glo luminescence; at 10 µM; active compounds read high
[4] = viability of HCT116 without oncogenic beta-catenin – human colon tumor cells, pilot screen (AID 823;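 active means cell viability at or below a set limit in both duplicate runs, the limit being the all-compound median minus 4 SD, cut at about 23% in these data, passing the limit was not always enough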;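 further: 0% = wells killed by 20 µM Hyamine and 100% = untreated DMSO cell wells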); conditions: HCT116 beta-catenin knockout viability, CellTiter-Glo, 60 h; at 10 µM; active compounds read low
[5] = viability of PTEN-null HCT116 cells – cell-based, HCT116 clonal line, CellTiter-Glo, pilot screen (AID 824;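 active means viability at or below 27.92% in each of two runs, the all-compound median minus 4 SD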;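 further: 0% = 20 µM Hyamine control and 100% = vehicle cell control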); conditions: HCT116 PTEN-deleted viability, 60 h, at 10 µM, active compounds read low
[6] = RAM pathway blockade in budding yeast – dse1pr::URA3 reporter, 5-FOA selection, pilot screen (AID 869);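 further: 0% = DMSO wells with no growth and 100% = 10 µM 1-NA-PP1 with full growth; RAM network block rescues cells from 5-FOA so hits raise OD615 growth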; conditions: S. cerevisiae dse1pr::URA3 5-FOA growth, OD615, 2 d; at 10 µM; active compounds read high; strain carries analog-sensitive mutant Cbk1 kinase
[7] = RAM signaling pathway blockade in yeast – S. cerevisiae, Pdr1DBD-CYC8 efflux-inhibited sensitized strain, primary screen (AID 1298;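 active means RAM network inhibition above 8.4% in each of two replicates, 3 SD over the compound average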;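 further: 0% = DMSO untreated cells without growth and 100% = 10 µM 1-NA-PP1 full growth; higher means more yeast growth rescued from 5-FOA killing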); conditions: S. cerevisiae cbk1-as DSE1-URA3 strain, 5-FOA growth OD615, 2 d; at 50 µM; active compounds read high

CC(=O)C1=C(C)NC(=O)NC1c1ccccc1 (stereo not drawn)
inactive: growth inhibition [1] -7.36% | growth inhibition [2] -18.6% | viability increase [3] -2.61% | viability [4] 87.3% | viability [5] 91.5% | inhibition [6] 1.03% | RAM network inhibition [7] 5.38%

CCOCCCNC(=O)c1cc2c(-c3ccc(Cl)cc3)nn(C)c2s1
inactive: growth inhibition [1] 7.49% | growth inhibition [2] 11% | viability increase [3] -6.53% | viability [4] 62.2% | viability [5] 56.8% | inhibition [6] 2.62% | RAM network inhibition [7] 1.34%

CC(c1cccnc1)N(C(=O)Nc1ccccc1)C1CCCCC1 (stereo not drawn)
inactive: growth inhibition [1] -1.48% | growth inhibition [2] -10.8% | viability increase [3] -2.35% | viability [4] 92.1% | viability [5] 91.6% | inhibition [6] 1.96% | RAM network inhibition [7] 5.08%

COc1ccc(S(=O)(=O)N(CCc2ccccc2)CC(=O)O)cc1OC
inactive: growth inhibition [1] -1.68% | growth inhibition [2] 10.5% | viability increase [3] 0.57% | viability [4] 97.6% | viability [5] 102% | inhibition [6] 1.35% | RAM network inhibition [7] 1.09%

CN=C(NC)SC1CC(=O)N(c2ccccc2)C1=O (stereo not drawn)
inactive: growth inhibition [1] -8.98% | growth inhibition [2] -4.91% | viability increase [3] 1.47% | viability [4] 109% | viability [5] 101% | inhibition [6] 0.305% | RAM network inhibition [7] 1.02%

O=C(NCCc1ccccc1)c1ccncc1
inactive: growth inhibition [1] -5.38% | growth inhibition [2] 4.46% | viability increase [3] -0.91% | viability [4] 88.8% | viability [5] 93.5% | inhibition [6] 1.67% | RAM network inhibition [7] 0.86%

COc1ccccc1NC(=O)C1=C(C)NC(=O)NC1c1ccc(C)cc1 (stereo not drawn)
inactive: growth inhibition [1] -6.15% | growth inhibition [2] -13.7% | viability increase [3] -1.68% | viability [4] 105% | viability [5] 95.6% | inhibition [6] 1.23% | RAM network inhibition [7] -1.08%

Cc1cccc(OCC(=O)NCc2ccncc2)c1C
inactive: growth inhibition [1] -7.54% | growth inhibition [2] -7.64% | viability increase [3] -1.63% | viability [4] 99.4% | viability [5] 104% | inhibition [6] 0.525% | RAM network inhibition [7] 4.22%

Cc1cc(C)n(-c2nc3ccccc3nc2Nc2ccc(CC(=O)O)cc2)n1
inactive: growth inhibition [1] 5.73% | growth inhibition [2] -0.88% | viability increase [3] -1.81% | viability [4] 98.8% | viability [5] 95.5% | inhibition [6] -1.14% | RAM network inhibition [7] -2.71%

CC(=O)Oc1ccc(C(=O)Nc2nccs2)cc1
inactive: growth inhibition [1] -7.33% | growth inhibition [2] -14.7% | viability increase [3] -4.75% | viability [4] 88.2% | viability [5] 80.3% | inhibition [6] 3.5% | RAM network inhibition [7] 0.1%

O=C(CN1c2cccc3cccc(c23)S1(=O)=O)NCc1ccc2c(c1)OCO2
inactive: growth inhibition [1] -1.29% | growth inhibition [2] -6.94% | viability increase [3] -3.03% | viability [4] 89.2% | viability [5] 82.6% | inhibition [6] 1.05% | RAM network inhibition [7] 5.12%

Cc1ccc(C(=O)N2CCN(C(=O)CN3CCOCC3)C2)cc1
inactive: growth inhibition [1] -4.56% | growth inhibition [2] -13.1% | viability increase [3] -1.25% | viability [4] 95% | viability [5] 97.3% | inhibition [6] -0.175% | RAM network inhibition [7] 0.11%

O=C(CSCC(=O)N1CCOCC1)Nc1ccccc1
inactive: growth inhibition [1] -11.4% | growth inhibition [2] -8.24% | viability increase [3] -0.42% | viability [4] 97.2% | viability [5] 97.8% | inhibition [6] 0.42% | RAM network inhibition [7] 2.75%

C=CCSc1nnc(-c2cc(Br)ccc2N)c(=O)[nH]1
inactive: growth inhibition [1] -14.6% | growth inhibition [2] -18% | viability increase [3] 0.99% | viability [4] 102% | viability [5] 96.5% | inhibition [6] 0.7% | RAM network inhibition [7] 2.42%

CCOC(=O)C1CCCN(c2c(Nc3cccc(C)c3)c(=O)c2=O)C1 (stereo not drawn)
inactive: growth inhibition [1] -6.7% | growth inhibition [2] 2.08% | viability increase [3] -2.71% | viability [4] 104% | viability [5] 93.2% | inhibition [6] -0.555% | RAM network inhibition [7] 2.72%

COc1ccccc1-c1cc(C2CC2)nc(N)c1C#N
inactive: growth inhibition [1] -20.8% | growth inhibition [2] -19.3% | viability increase [3] -3.86% | viability [4] 94.7% | viability [5] 94.2% | inhibition [6] -0.08% | RAM network inhibition [7] 3.76%

Cc1c(C(=O)N2CCN(CCc3ccccc3)CC2)oc2ccccc12
inactive: growth inhibition [1] -0.01% | growth inhibition [2] 7.52% | viability increase [3] -1.75% | viability [4] 100% | viability [5] 94.7% | inhibition [6] 0.455% | RAM network inhibition [7] 1.34%

CCCc1cc(=O)[nH]c(SCC(=O)N2CCN(S(=O)(=O)c3ccc(C)cc3)C2)n1
inactive: growth inhibition [1] -4.67% | growth inhibition [2] -21.2% | viability increase [3] -1.75% | viability [4] 98.8% | viability [5] 85.6% | inhibition [6] 2.64% | RAM network inhibition [7] 3.8%

CCc1nnc(NC(=O)c2ccc(N3C(=O)CCC3=O)cc2)s1
inactive: growth inhibition [1] -9.63% | growth inhibition [2] -14.9% | viability increase [3] -1.98% | viability [4] 101% | viability [5] 94.7% | inhibition [6] 1.32% | RAM network inhibition [7] 2.48%

COc1ccccc1C1NC(=O)NC(C)=C1C(=O)OC1CCCCC1 (stereo not drawn)
inactive: growth inhibition [1] -4.16% | growth inhibition [2] -6.71% | viability increase [3] 0.87% | viability [4] 97.5% | viability [5] 92.3% | inhibition [6] 2.65% | RAM network inhibition [7] 2.9%

Cn1c(=O)oc2cc(S(=O)(=O)N3CCCC(C(=O)N4CCn5c4nc4ccccc45)C3)ccc21 (stereo not drawn)
inactive: growth inhibition [1] -8.03% | growth inhibition [2] -7.74% | viability increase [3] -1.54% | viability [4] 77.7% | viability [5] 76.2% | inhibition [6] 0.695% | RAM network inhibition [7] 1.49%

Cc1ccccc1NC(=O)CCn1c(=O)oc2ccccc21
inactive: growth inhibition [1] -3.42% | growth inhibition [2] -26.5% | viability increase [3] -1.87% | viability [4] 101% | viability [5] 91.3% | inhibition [6] 1.54% | RAM network inhibition [7] 3.96%

COc1ccc(NC(=O)C2CCN(C(=O)c3ccccc3)CC2)c(OC)c1
inactive: growth inhibition [1] 9.86% | growth inhibition [2] -0.9% | viability increase [3] -2.96% | viability [4] 95.8% | viability [5] 94.8% | inhibition [6] 2.57% | RAM network inhibition [7] 3.44%

CCOC(=O)N1CCC(NC(=O)C2CCCCN2S(=O)(=O)c2ccc(F)cc2)CC1 (stereo not drawn)
inactive: growth inhibition [1] -12.5% | growth inhibition [2] -1.21% | viability increase [3] -3.71% | viability [4] 94% | viability [5] 89.6% | inhibition [6] 0.405% | RAM network inhibition [7] -0.16%
